ChEMBL document CHEMBL2417520, “Synthesis and biological evaluation of amino analogs of Ludartin: potent and selective cytotoxic agents” (Bioorg Med Chem Lett, 2013)

Experiments:
PC-3 [1] = assay: Cytotoxicity against human PC3 cells assessed as cell growth inhibition at 50 uM after 48 hrs by sulphorhodamine B assay; type: functional; settings: PC-3, 48 h, read-out: GI
How it was run: (§1)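 Single-concentration screen of analogs at 50 µM for 48 h on overnight-adhered cells maintained in RPMI-1640/10% FBS at 37 °C, 5% CO2. Cells were fixed with ice-cold TCA (60 min) and stained 30 min with 0.4% SRB in 1% acetic acid. Bound dye was dissolved in 10 mM Tris and OD read at 570 nm, expressed as % growth inhibition.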

HCT-116 [2] = assay: Cytotoxicity against human HCT116 cells assessed as cell growth inhibition at 50 uM after 48 hrs by sulphorhodamine B assay; type: functional; settings: HCT-116, 48 h, read-out: GI; how it was run: as §1
THP-1 [3] = assay: Cytotoxicity against human THP1 cells assessed as cell growth inhibition at 50 uM after 48 hrs by sulphorhodamine B assay; type: functional; settings: THP-1, 48 h, read-out: GI; how it was run: as §1
A549 [4] = assay: Cytotoxicity against human A549 cells assessed as cell growth inhibition at 50 uM after 48 hrs by sulphorhodamine B assay; type: functional; settings: A549, 48 h, read-out: GI; how it was run: as §1
THP-1 [5] = assay: Cytotoxicity against human THP1 cells assessed as cell growth inhibition after 48 hrs by sulphorhodamine B assay; type: functional, cell-based; settings: THP-1, 48 h
How it was run: (§2)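 Cells grown in RPMI-1640 with 10% FBS and penicillin/streptomycin at 37 °C under 5% CO2, then allowed to adhere overnight. Only analogs giving >50% inhibition at 50 µM were retested at 10–100 µM for 48 h. Cells were fixed with cold TCA and stained with 0.4% SRB in 1% acetic acid. Dye was solubilised in 10 mM Tris and read at 570 nm to give IC50.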

A549 [6] = assay: Cytotoxicity against human A549 cells assessed as cell growth inhibition after 48 hrs by sulphorhodamine B assay; type: functional, cell-based; settings: A549, 48 h; how it was run: as §2
HCT-116 [7] = assay: Cytotoxicity against human HCT116 cells assessed as cell growth inhibition after 48 hrs by sulphorhodamine B assay; type: functional, cell-based; settings: HCT-116, 48 h; how it was run: as §2
PC-3 [8] = assay: Cytotoxicity against human PC3 cells assessed as cell growth inhibition after 48 hrs by sulphorhodamine B assay; type: functional, cell-based; settings: PC-3, 48 h; how it was run: as §2
PC-3 [9] = assay: Ratio of ludartin IC50 to compound IC50 for human PC3 cells; type: functional
A549 [10] = assay: Ratio of ludartin IC50 to compound IC50 for human A549 cells; type: functional

| SMILES | inhibition of growth at 50 µM (PC-3 [1]) | inhibition of growth at 50 µM (HCT-116 [2]) | inhibition of growth at 50 µM (THP-1 [3]) | inhibition of growth at 50 µM (A549 [4]) | IC50 (THP-1 [5]) | IC50 (A549 [6]) | IC50 (HCT-116 [7]) | IC50 (PC-3 [8]) | Ratio IC50 (PC-3 [9]) | Ratio IC50 (A549 [10]) |
| --- | --- | --- | --- | --- | --- | --- | --- | --- | --- | --- |
| CNC[C@@H]1C(=O)O[C@H]2[C@H]1CCC(C)=C1C[C@H]3O[C@@]3(C)[C@@H]12 | 12% | 16% | 25% | 10% |  |  |  |  |  |  |
| CCNC[C@@H]1C(=O)O[C@H]2[C@H]1CCC(C)=C1C[C@H]3O[C@@]3(C)[C@@H]12 | 43% | 36% | 68% | 20% | 29 µM |  |  |  |  |  |
| CCCNC[C@@H]1C(=O)O[C@H]2[C@H]1CCC(C)=C1C[C@H]3O[C@@]3(C)[C@@H]12 | 17% | 2% | 23% | 39% |  |  |  |  |  |  |
| CCCCNC[C@@H]1C(=O)O[C@H]2[C@H]1CCC(C)=C1C[C@H]3O[C@@]3(C)[C@@H]12 | 14% | 4% | 28% | 0% |  |  |  |  |  |  |
| CCN(CC)C[C@@H]1C(=O)O[C@H]2[C@H]1CCC(C)=C1C[C@H]3O[C@@]3(C)[C@@H]12 | 56% | 95% | 98% | 73% | 3.5 µM | 22 µM | 3.7 µM | 32 µM |  |  |
| C=CCNC[C@@H]1C(=O)O[C@H]2[C@H]1CCC(C)=C1C[C@H]3O[C@@]3(C)[C@@H]12 | 16% | 28% | 39% | 0% |  |  |  |  |  |  |
| C#CCNC[C@@H]1C(=O)O[C@H]2[C@H]1CCC(C)=C1C[C@H]3O[C@@]3(C)[C@@H]12 | 33% | 4% | 40% | 36% |  |  |  |  |  |  |
| CC1=C2C[C@H]3O[C@@]3(C)[C@@H]2[C@H]2OC(=O)[C@@H](CN3CCCC3)[C@@H]2CC1 | 11% | 15% | 67% | 0% | 26 µM |  |  |  |  |  |
| CC1=C2C[C@H]3O[C@@]3(C)[C@@H]2[C@H]2OC(=O)[C@@H](CN3CCCCC3)[C@@H]2CC1 | 85% | 90% | 93% | 87% | 3.9 µM | 17 µM | 4 µM | 23 µM |  |  |
| CC1=C2C[C@H]3O[C@@]3(C)[C@@H]2[C@H]2OC(=O)[C@@H](CN3CCOCC3)[C@@H]2CC1 | 59% | 58% | 97% | 42% | 2.8 µM |  |  |  |  |  |
| CC1=C2C[C@H]3O[C@@]3(C)[C@@H]2[C@H]2OC(=O)[C@@H](CNCc3ccc(F)cc3)[C@@H]2CC1 | 64% | 0% | 26% | 16% |  |  |  |  |  |  |
| CC1=C2C[C@H]3O[C@@]3(C)[C@@H]2[C@H]2OC(=O)[C@@H](Cn3ccnc3)[C@@H]2CC1 | 53% | 42% | 36% | 0% |  |  |  |  |  |  |
| CC1=C2C[C@H]3O[C@@]3(C)[C@@H]2[C@H]2OC(=O)[C@@H](Cn3cnc([N+](=O)[O-])c3)[C@@H]2CC1 | 15% | 30% | 32% | 0% |  |  |  |  |  |  |
| CC1=C2C[C@H]3O[C@@]3(C)[C@@H]2[C@H]2OC(=O)[C@@H](Cn3cncn3)[C@@H]2CC1 | 66% | 70% | 83% | 69% | 15 µM | 32 µM | 20 µM | 35 µM |  |  |
| CC1=C2C[C@H]3O[C@@]3(C)[C@@H]2[C@H]2OC(=O)[C@@H](Cn3nc4ccccc4n3)[C@@H]2CC1 | 40% | 13% | 15% | 25% |  |  |  |  |  |  |
| CC1=C2C[C@H]3O[C@@]3(C)[C@@H]2[C@H]2OC(=O)[C@@H](Cn3ncc4ccc([N+](=O)[O-])cc43)[C@@H]2CC1 | 99% | 86% | 63% | 84% | 29 µM | 35 µM | 17 µM | 2.2 µM | 3 |  |
| CC1=C2C[C@H]3O[C@@]3(C)[C@@H]2[C@H]2OC(=O)[C@@H](Cn3ncc4cc([N+](=O)[O-])ccc43)[C@@H]2CC1 | 52% | 57% | 72% | 99% | 31 µM | 2.6 µM | 40 µM | 34 µM |  | 3 |
| C=C1C(=O)O[C@H]2[C@H]1CCC(C)=C1C[C@H]3O[C@@]3(C)[C@@H]12 [LUDARTIN] | 97% | 97% | 98% | 97% | 3.1 µM | 7.4 µM | 6.9 µM | 7.5 µM |  |  |
